Results published in publication PMC3880025 (ACS nano, 2013).

Experiments:
[1] = test system: PC12 cells; test: Cellular viability after exposure to QD-peptide conjugates; format: cell-based, rat; details: exposure to 100 nM of 75 peptide/QD
[2] = test system: HEK 293 cells; test: as above; format: cell-based, human; details: exposure to 100 nM of 75 peptide/QD
[3] = test system: COS-1 cells; test: as above; format: cell-based, African Green Monkey
[4] = test system: cultured cells; details: preliminary screening of QD cellular delivery; cited from earlier work
[5] = test system: A549 cells; test: Cellular viability after exposure to QD-peptide conjugates; format: cell-based, human; details: exposure to 100 nM of 75 peptide/QD
[6] = test system: COS-1 cells; test: Semi-quantitative imaging assay of QD uptake and endosomal escape; format: cell-based, African Green Monkey
[7] = test system: Primary human dermal fibroblasts; test: Cellular viability after exposure to QD-peptide conjugates; format: cell-based; details: exposure to 100 nM of 75 peptide/QD
[8] = test system: Hela cells; test: as above; format: cell-based, human; details: exposure to 100 nM of 75 peptide/QD
[9] = test system: Primary human dermal fibroblasts; test: Semi-quantitative imaging assay of QD uptake and endosomal escape; format: cell-based
In short: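 Peptides were self-assembled onto 550 nm CdSe/ZnS QDs in DMEM with 25 mM HEPES at 25°C for 20–30 min (QDs typically 80–150 nM final). Cells on fibronectin-coated coverglass were exposed for 2 h at 37°C with Tf-Cy5 (50 µg/mL) to mark endosomes, then washed, cultured 48 h, fixed in 3.7% paraformaldehyde and DAPI-stained. Individual cells were imaged and classed for QD uptake (none/low/moderate/high) and endosomal escape.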

For WG•(Dap^Pal)•VKIKK•P9•GG•H6 [JB577], the “Cellular viability (%)” value [1] was 97 ±10%, the “Cellular viability (%)” value [2] was 87 ±5% and the “Cellular viability, continuous 48 h exposure, peptide alone” value ([3]; continuous 48 h exposure to peptide alone) was 87±7%. The “Cellular viability, continuous 48 h exposure, QD conjugates” value ([3]; continuous 48 h exposure to peptide-QD conjugates) was 97±6%, the “Cellular viability (%)” value ([3]; exposure to 100 nM of 75 peptide/QD) was 98 ±4% and the “Time after delivery at which cytosolic release peaked” value [4] was ~ 48 h. The “Time of endocytic uptake of QDs” value [4] was 1 to 2 h, the “Cellular viability (%)” value [5] was 96 ±3% and the “% Escape in cells with uptake” value ([6]; 100 nM 550 nm QDs, 75 peptides/QD, 2 h incubation, 48 h culture) was ~ 77%. The “Endosomal escape / intracellular localization of QDs, result in words” value ([6]; QD-peptide conjugates, SAR comparison with JB577) was “well-dispersed throughout the cytosol”, the “Overall uptake/escape: QD uptake class” value ([6]; first word of the cell, 100 nM QDs, 75 peptides/QD, 48 h culture) was “high/high (high (>60% uptake))” and the “Cellular viability (%)” value [7] was 92 ±6%. For the same substance, the “Cellular viability (%)” value [8] was 98 ±1%, the “Overall uptake/escape: QD uptake class” value ([9]; first word of the cell) was “high (high (>60% uptake))” and the “Overall uptake/escape: endosomal escape class” value ([9]; second word of the cell) was “moderate (moderate (30–70%))”.
